Holding throughout (type): functional
What all share (details): read-out: GI

One test concerns HCT-116. In words: Cytotoxicity against human HCT116 cells assessed as growth inhibition at 5 ug/ml by MTT assay. The essentials:
(§1)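 Single-concentration MTT screen at 5 µg/mL across SF-295 (glioblastoma), OVCAR-8 (ovary) and HCT-116 (colon) cells. Read-out is percent growth inhibition, reported with sd.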
(Formazan colour is commonly taken as a measure of viable cells.)

The next test has as its system SF-295. The test is described as follows: Cytotoxicity against human SF295 cells assessed as growth inhibition at 5 ug/ml by MTT assay. The essentials:
as §1

The subject of the next test is OVCAR-8. In words: Cytotoxicity against human OVCAR8 cells assessed as growth inhibition at 5 ug/ml by MTT assay. Summed up:
as §1

As to `Oc1ccc(/C=N/Nc2cnc3ccccc3n2)c(O)c1`, the inhibition of growth at 5 µg/mL worked out at 85.1% in the test with HCT-116, 85.3% in the test with SF-295 and 84.2% with OVCAR-8.
With `N#Cc1cccc(/C=N/Nc2cnc3ccccc3n2)c1`, the inhibition of growth at 5 µg/mL in the test with HCT-116 was 30.7%; in the test on SF-295, 44.5%; with OVCAR-8 it was 11.5%.
As to `COc1ccc(/C=N/Nc2cnc3ccccc3n2)c(Cl)c1O`, the inhibition of growth at 5 µg/mL with HCT-116 is 24.5%; in the test on SF-295, 32.4%; with OVCAR-8, 13.8%.
Take `Cc1ccccc1/C=N/Nc1cnc2ccccc2n1`: the inhibition of growth at 5 µg/mL in the test on HCT-116 is 28.7%; in the test with SF-295 it was 46.4%; with OVCAR-8, 17.8%.
The like results for `CCOc1ccc(/C=N/Nc2cnc3ccccc3n2)cc1` were, in that order, 17.6%, 12.3% and 50.3%.
`COc1ccccc1/C=N/Nc1cnc2ccccc2n1`: the inhibition of growth at 5 µg/mL in the test on HCT-116 worked out at 4.45%; in the test on SF-295 it was 21.8%; in the test on OVCAR-8, 21%.
The matching figures for `Cc1ccc(O)c(/C=N/Nc2cnc3ccccc3n2)c1`: 13.7%, 38.4% and 25.4%.
The matching figures for `Clc1ccc(/C=N/Nc2cnc3ccccc3n2)c(Cl)c1`: 16.5%, 28.5% and 4.9%.
Regarding `O=[N+]([O-])c1cc(/C=N/Nc2cnc3ccccc3n2)ccc1Cl`, the inhibition of growth at 5 µg/mL came to 20.6% in the test on HCT-116, 36.8% in the test on SF-295 and 9% in the test on OVCAR-8.
As to `Oc1cc(/C=N/Nc2cnc3ccccc3n2)cc(O)c1O`, the results for the inhibition of growth at 5 µg/mL in the test with HCT-116, with SF-295 and with OVCAR-8 were 14.9%, 37.8% and 12.8%, respectively.
The matching figures for `Cc1cccc(/C=N/Nc2cnc3ccccc3n2)c1`: 33.4%, 39.8% and 39.9%.
On to `Brc1ccccc1/C=N/Nc1cnc2ccccc2n1`, for which the inhibition of growth at 5 µg/mL in the test on HCT-116 is 23.6%; in the test on SF-295, 35.2%; in the test with OVCAR-8, 18%.
The like results for `O=[N+]([O-])c1ccc(/C=N/Nc2cnc3ccccc3n2)cc1` were, in that order, 18.6%, 27% and 40.6%.
The like results for `Clc1ccc(/C=N/Nc2cnc3ccccc3n2)cc1Cl` were, in that order, 0.5%, 37.8% and 0%.
The like results for `COc1ccc(/C=N/Nc2cnc3ccccc3n2)c(OC)c1` were, in that order, 12.8%, 46.9% and 7.19%.
Consider `COc1cccc(OC)c1/C=N/Nc1cnc2ccccc2n1`, for which the inhibition of growth at 5 µg/mL was 19.4% with HCT-116, 44.7% with SF-295 and 25.1% in the test with OVCAR-8.
The like results for `N#Cc1ccc(/C=N/Nc2cnc3ccccc3n2)cc1` were, in that order, 31.6%, 16% and 50.9%.
The matching figures for `C(=N\Nc1cnc2ccccc2n1)/c1ccccc1`: 18.4%, 3.37% and 34.5%.
The like results for `Clc1cccc(Cl)c1/C=N/Nc1cnc2ccccc2n1` were, in that order, 71.2%, 52% and 53.5%.
Regarding `Oc1ccc(/C=N/Nc2cnc3ccccc3n2)cc1`, the inhibition of growth at 5 µg/mL with HCT-116 was found to be 20.2%; in the test on SF-295, 39.4%; with OVCAR-8 it was 67.3%.
The matching figures for `CCOc1cccc(/C=N/Nc2cnc3ccccc3n2)c1`: 1.29%, 7.19% and 41.2%.
On to `Oc1ccc(/C=N/Nc2cnc3ccccc3n2)cc1Cl`, for which the inhibition of growth at 5 µg/mL in the test on HCT-116 was found to be 16.2%; with SF-295, 46.6%; in the test on OVCAR-8, 28.8%.
The matching figures for `Cc1ccc(/C=N/Nc2cnc3ccccc3n2)c(O)c1`: 17.4%, 59.9% and 31.5%.
The like results for `Clc1ccc(/C=N/Nc2cnc3ccccc3n2)cc1` were, in that order, 10.2%, 44.5% and 41.7%.
The like results for `Fc1ccccc1/C=N/Nc1cnc2ccccc2n1` were, in that order, 7.01%, 12.8% and 0%.
Regarding `Oc1ccc(O)c(/C=N/Nc2cnc3ccccc3n2)c1`, the inhibition of growth at 5 µg/mL was determined as 89.2% in the test with HCT-116, 50.7% in the test with SF-295 and 60.5% in the test with OVCAR-8.
Consider `COc1cccc(/C=N/Nc2cnc3ccccc3n2)c1OC`, for which the inhibition of growth at 5 µg/mL with HCT-116 came out at 0%; in the test with SF-295, 22.2%; in the test on OVCAR-8 it was 0%.
For `Brc1cccc(/C=N/Nc2cnc3ccccc3n2)c1`, the inhibition of growth at 5 µg/mL was 0% in the test on HCT-116, 14.2% with SF-295 and 0% in the test on OVCAR-8.
As to `Clc1cccc(/C=N/Nc2cnc3ccccc3n2)c1`, the inhibition of growth at 5 µg/mL in the test on HCT-116 came to 0%; with SF-295 it was 33.2%; in the test on OVCAR-8 it was 0%.
Turning to `O=[N+]([O-])c1ccccc1/C=N/Nc1cnc2ccccc2n1`, the figures for the inhibition of growth at 5 µg/mL in the test on HCT-116, in the test on SF-295 and with OVCAR-8 were 23%, 21.9% and 21.8%, respectively.
The matching figures for `Oc1ccc(/C=N/Nc2cnc3ccccc3n2)cc1O`: 69.4%, 47.6% and 46.3%.
The matching figures for `O=[N+]([O-])c1cccc(/C=N/Nc2cnc3ccccc3n2)c1`: 21%, 23.4% and 16.9%.
With `Oc1cccc(/C=N/Nc2cnc3ccccc3n2)c1`, the inhibition of growth at 5 µg/mL in the test on HCT-116 was determined as 29.6%; in the test with SF-295 it was 27.5%; in the test on OVCAR-8, 51.5%.
The like results for `COc1cccc(/C=N/Nc2cnc3ccccc3n2)c1` were, in that order, 14.5%, 35.8% and 41.6%.
The matching figures for `COc1ccc(/C=N/Nc2cnc3ccccc3n2)cc1OC`: 22.3%, 16.5% and 17.6%.
The like results for `Fc1cccc(/C=N/Nc2cnc3ccccc3n2)c1` were, in that order, 10.8%, 8.36% and 5.59%.
Turning to `Brc1ccc(/C=N/Nc2cnc3ccccc3n2)cc1`, the inhibition of growth at 5 µg/mL with HCT-116 is 23.2%; in the test on SF-295, 33.5%; in the test on OVCAR-8, 18.2%.

(Values after ChEMBL document CHEMBL3112521, “Design, synthesis and biological evaluation of (E)-2-(2-arylhydrazinyl)quinoxalines, a promising and potent new class of anticancer agents” (Bioorg Med Chem Lett, 2014).)
